UPR XBP1 act: activators of adaptive arm of unfolded protein response (XBP1); CHO-XBP1 luciferase reporter, IRE1-XBP1 UPR activation, luminescence; percent of tunicamycin response, DMSO as zero; actives 0.33% (n = 330,000); activation, % at 20 µM;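 active = versus positive control, 20 µM dose yields 30% or more activation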;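 also: 100% = tunicamycin at 10 µg/mL and 0% = DMSO only wells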
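Material – CHO cell line with stable XBP1 luciferase reporter · Buffer or medium – F12 plus 10% FBS · Compound – single point, 20 µM final compound, 1% DMSO · Schedule – 16-18 h cell attachment at 37 °C, then 6 h compound exposure · Signal – Steady-Glo luminescence read · Benchmarks – high control tunicamycin 10 µg/mL final, low control DMSO vehicle only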
CHOP inh: CHOP inhibition in unfolded protein response; CHO-K1 CHOP-promoter luciferase, tunicamycin-induced, 15-18 h; inhibition, % at 10 µM; actives 3.8% (n = 220,000); AID 2732;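 active = compounds that reduced the stress-induced luciferase reporter signal by more than about 70% of percent inhibition, limit read from the data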;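 also: 0% = tunicamycin plus vehicle and 100% = wells without tunicamycin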
UPR CHOP act: apoptotic UPR (CHOP) activation. CHO-CHOP luciferase reporter, luminescence; percent of tunicamycin response over DMSO baseline. actives 0.34% (n = 330,000). activation, % at 10 µM;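 active = at 10 µM dose, activation of 40% or more, normalized to positive control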;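 also: 100% = tunicamycin at 10 µg/mL and 0% = DMSO alone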
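Assay system: CHO-CHOP cells, stable luciferase reporter of PERK-eIF2a-CHOP signalling / Buffer or medium: F12 plus 10% serum / Compound dosing: one dose, 10 µM in 0.5% DMSO / Times: 6 h compound treatment, 37 °C / Technique: luciferase luminescence / Read-out: % reporter activation, DMSO baseline versus tunicamycin full activation / Benchmarks: tunicamycin and DMSO controls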
PvdQ inh: P. aeruginosa PvdQ acylase inhibition; AID 488965; purified PvdQ acylase, fluorescence plate reader; inhibition, % at 10 µM; actives 0.063% (n = 340,000); in the data active = inhibition above about 30%, passing the limit was not always enough;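 also: 0% = vehicle neutral wells and 100% = reference inhibitor wells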
* marks the source's active call; other numbers are inactive results; / = no result given. Shown is part of a subset that was picked to be rich in hits.

SMILES | UPR XBP1 act | CHOP inh | UPR CHOP act | PvdQ inh
Oc1ccc2ccccc2c1CNc1ccccc1 | / | / | / | -4.6
CCc1ccc(N2C(=O)c3sc4nnc(-c5ccccc5)c(=O)n4c3C2=O)cc1 | -3.2 | 70.9* | 0.0 | -4.2
C#CCn1cc(/C=N/NC(=O)COc2cccc3cccnc23)c2ccccc21 | 1.0 | 103.1* | -2.1 | -2.9
CCN(C[C@H]1N[C@@](Cc2ccccc2)(C(=O)OC)[C@H]2C(=O)N(Cc3ccccc3)C(=O)[C@@H]12)C(=O)COc1ccccc1 | -1.3 | / | 1.0 | -4.1
COc1ccccc1/C=C/C=N/n1c(C2CCCCC2)n[nH]c1=S | 3.1 | 93.5* | 2.0 | -4.7
Cc1ccccc1-c1nnc(-c2cccs2)o1 | 2.4 | -9.2 | 4.6 | 6.1
COC(=O)c1c(-c2cccs2)csc1NC(=O)CN1CCOCC1 | 0.2 | 73.9* | -1.8 | -16.2
Cc1ccc(-c2cc(C(=O)N3CCN(c4ncccn4)CC3)c3cc(Br)ccc3n2)o1 | -2.5 | -6.7 | 0.1 | -3.5
Cc1c(Cl)cccc1NC(=O)NC1CCCCC1 | -1.5 | 77.8* | 1.6 | -3.8
Cc1ccc(CNC(=O)CN2C(=O)c3ccccc3S2(=O)=O)cc1 | 5.0 | / | 3.2 | 2.2
O=C(CN1C(=O)NC2(CCOc3ccccc32)C1=O)Nc1cccc(Cl)c1 (centres undefined) | 4.8 | -5.2 | 0.5 | -6.0
CCc1ccc(NC(=O)CSc2nc3cc(C(=O)OC)ccc3c(=O)n2CC2CCCO2)cc1 (centres undefined) | 6.2 | 93.6* | 1.0 | -0.5
O=C(N/N=C/c1cccc(Oc2ccccc2)c1)c1ccccc1Br | -0.4 | 84.1* | -1.5 | -12.2
O=C1c2cccc(OCc3ccc(F)cc3)c2CCN1Cc1ccc(F)cc1 | -0.5 | 85.0* | 0.5 | -5.0
CSc1cccc(NC(=O)C(C)Sc2ccc(C)cc2)c1 (centres undefined) | -0.2 | 77.9* | 2.6 | 0.3
CCOC(=O)c1c(-c2ccc(OC)cc2)csc1NC(=O)CCN1CCOCC1 | 1.0 | -5.0 | -1.4 | -8.5
FC(F)(F)c1cc(-c2ccco2)nc(NCc2cccnc2)n1 | -2.5 | 20.8 | -1.2 | -15.1
O=C(Nc1ccc(NC(=O)c2cccs2)cc1)c1ccc(Br)o1 | 2.6 | 90.5* | 1.1 | -12.6
COc1ccc(CCc2ccc3ccccc3n2)cc1 | / | / | / | -3.9
O=C(c1ccccc1NS(=O)(=O)c1cccc2cccnc12)N1CCOCC1 | -0.5 | 12.8 | -0.5 | 0.8
Cc1cc(C)cc(NC(=O)c2ccc(N3C(=O)C4CCCCC4C3=O)cc2)c1 (centres undefined) | -3.4 | / | 1.9 | -8.0
Cc1ccccc1/C=C\c1nc2ccccc2c(=O)[nH]1 | -2.6 | 83.9* | 3.4 | -0.8
C[C@H](NC(=O)c1ccccc1)C(=O)N1CCC2(CC1)NCCc1[nH]cnc12 | -2.4 | / | 1.9 | -6.5
CCOC(=O)CNC(=O)CN1CCCN(S(=O)(=O)c2ccc(Br)s2)CC1 | -3.1 | 5.6 | -2.4 | 3.0
OC(CNCc1ccc(Cl)cc1)(c1ccccc1)c1ccc(F)cc1 (centres undefined) | -1.1 | 75.3* | -1.7 | -14.6
SMILES | UPR XBP1 act | CHOP inh | UPR CHOP act | PvdQ inh
CCCOc1ccc(C(=O)CCC(=O)OCC(=O)Nc2cccc(S(N)(=O)=O)c2)cc1 | 1.3 | / | 0.0 | 48.7*
CCOc1ccc(NC(=O)CCCOc2cc(=O)n(C)c3ccccc23)cc1 | 1.0 | 74.2* | 2.3 | -4.7
COc1ccc(/C=N/Nc2nc(Nc3ccccc3)nc(N3CCCC3)n2)cc1[N+](=O)[O-] | 13.3 | 83.5* | 39.3 | -15.2
CSc1nnc2n(-c3ccc(C)cc3)c(=O)c3c4c(sc3n12)COC(C(C)C)C4 (centres undefined) | 5.6 | 80.9* | 3.0 | -10.1
NS(=O)(=O)c1cccc(NC(=O)CCSc2ccc(Cl)cc2)c1 | -1.0 | 9.2 | 0.2 | 8.1
CC(=O)c1cccc(S(=O)(=O)N2CCn3cccc3C2C)c1 (centres undefined) | -2.1 | / | -1.7 | -18.7
Oc1ccc(/C=N/Nc2ccnc3cc(Cl)ccc23)c(O)c1 | 1.6 | 90.2* | 10.0 | -6.5
O=C(COc1ccccc1[N+](=O)[O-])NCCCN1CCCC1=O | -2.5 | / | 1.6 | 2.6
Cc1ccc(SC(C)C(=O)Nc2ccncc2)cc1 (centres undefined) | 0.4 | 41.9 | -0.1 | 3.1
O=S(=O)(Nc1ccc(S(=O)(=O)Nc2ccccc2)cc1)c1ccccc1 | 1.3 | -7.5 | -0.9 | -7.7
O=S(=O)(O)c1ccc2c(c1)C(C(Cl)(Cl)Cl)OC(C(Cl)(Cl)Cl)O2 (centres undefined) | / | / | / | -6.4
CCn1c(=NC(=O)c2ccc(S(=O)(=O)N3CCOCC3)cc2)sc2cccc(OC)c21 | 5.6 | 83.2* | 7.1 | -10.9
Cc1ccc(-n2nnnc2SCC(=O)Nc2sc(C)c(C)c2C#N)cc1C | 2.8 | 83.2* | -2.1 | -4.6
O=C(CCCN1C(=O)/C(=C/c2ccccc2Cl)SC1=S)NNC(=O)c1ccccc1Cl | -4.3 | 95.2* | -6.2 | -2.6
Cc1ccc(NC(=O)CSc2nn(-c3ccccc3)c(=S)s2)cc1S(=O)(=O)N(C)C | 0.9 | 75.6* | 4.9 | 8.8
COc1ccc(NC(=O)CC2C(=O)N(c3ccc(Cl)cc3)C(=S)N2CCc2ccncc2)cc1 (centres undefined) | -2.4 | 92.6* | 1.6 | -5.0
Cn1c(SCc2c(Cl)cccc2Cl)nc(C(F)(F)F)cc1=O | 1.9 | 82.2* | 1.1 | -2.4
CCCN1Cc2cccc(C(=O)Nc3ccc4c(c3)OCO4)c2C1=O | 6.2 | 4.2 | 1.3 | 17.3
COc1cccc(-c2cc(N)nn2C(=O)Nc2ccc(Cl)cc2)c1 | 2.7 | 95.5* | 0.6 | 9.1
CCCCOc1ccc(C(C)NC(=O)CCS(=O)(=O)Cc2ccccc2F)cc1 (centres undefined) | -1.6 | 70.7* | 1.3 | -7.4
O=C(Sc1cccc2cccnc12)c1ccc(F)cc1 | -3.3 | 90.9* | 68.8* | /
CC(C)(C)C(=O)NC(=S)NNC(=O)c1ccc(Cl)cc1Cl | 12.5 | 92.5* | -0.5 | -18.3
COC(=O)c1c(NC(=O)c2ccoc2C)sc2c1CCC2 | -0.3 | 53.6 | -1.1 | -2.9
C/C(=N\NC(=O)c1cc(C)nc2ccccc12)c1ccncc1 | -2.3 | / | 2.0 | 10.1
Oc1ccc(Br)cc1/C=N/Nc1nc(N2CCCCC2)nc(N2CCOCC2)n1 | -2.5 | 14.6 | 2.0 | /
O=C(NCc1cccs1)Nc1cccc(Cl)c1 | 0.6 | / | 2.0 | 5.6
CCCn1nnnc1SCC(=O)Nc1sc(C)c(C)c1C#N | -1.5 | 22.2 | -2.7 | /
O=C(/C=C/c1ccccc1)NC(NC(=S)Nc1cccc(O)c1)C(Cl)(Cl)Cl (centres undefined) | -0.9 | 57.4 | 0.9 | -12.3
CC(OC(=O)Nc1ccccc1)C(=O)OC1CCCCC1 (centres undefined) | / | / | / | 12.1
Cc1ccc([N+](=O)[O-])cc1S(=O)(=O)Nc1ccc(-c2ccc(N3CCOCC3)nn2)cc1 | 1.2 | / | 2.6 | 0.2

Screens deposited in PubChem BioAssay by several laboratories.
